Assay results as given in ChEMBL document CHEMBL5724801, “EUbOPEN Chemogenomics Library - Multiplex” (2024).
Several values for one entry are separate records, joined by “and”; a condition that tells them apart may be missing. Identical values can stand only once.

The compounds below were run on HEK-293T (assay: Multiplex assay against HEK293T). Conditions: human, 12 h, 1 µM, compound concentration 1 uM.
Format: toxicity, cell-based
How it was run: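 Phenotypes for tubulin, mitochondrial mass and membrane permeability are expressed as per cents of healthy-nucleus cells. Cells were stained live at seeding with Hoechst33342, BioTracker Green Microtubule Cytoskeleton Dye, MitoTracker Red and Annexin V Alexa Fluor 680, then imaged after compound addition on a CQ1 microscope at 37°C and 5% CO2. Machine-learning gating in CellPathfinder separated Hoechst high-intensity objects from normal cells, divided normal cells by nuclear state (healthy, pyknosed, fragmented) and divided pyknosed cells into mitotic or apoptotic.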

SMILES | Population Apoptotic (%) | Population Fragmented Nuclei (%) | Population Healthy Nuclei (%) | Population Hoechst High Intensity Objects (%) | Population Membrane Permeable-Phenotype (%) | Population Mitochondria Different-Phenotype (%) | Population Mitotic Cells (%) | Population Normal (%) | Population Pyknosed Nuclei (%) | Population Tubulin-Different-Phenotype (%)
Cc1cc(C)cc(C(=O)NOCCCCCC(=O)NO)c1 | 7.89% and 11.48% | 1.15% and 1.27% | 55.3% and 21.02% | 0% and 0.63% | 0% and 9.09% | 25.91% and 12.12% | 92.11% and 88.52% | 100% and 99.37% | 43.55% and 77.71% | 7.25% and 18.18%
CC(=O)Nc1cccc2c1c(Sc1ccc(Cl)cc1)c(C)n2CC(=O)O [AZD1981] | 37% and 60% | 6% and 5% | 81% and 80% | 6% and 8% | 0% | 46% and 57% | 62% and 40% | 93% and 91% | 11% and 13% | 28% and 18%
CC(C)(O)c1cnc(N2C[C@@]3(CCC[C@](C)(Cn4cnc5ccc(C#N)cc54)C3)OC2=O)cn1 [GSK2798745] | 8.76% and 9.45% | 1.42% and 8.48% |  | 0% | 0% and 4.17% | 40% and 37.5% | 91.24% and 90.55% | 100% | 38.92% and 76.97% | 
CN1CCN(c2ccc(Nc3c4ccccc4nc4ccccc34)cc2)CC1.Cl.Cl.O | 42% and 55% | 7% and 4% | 81% and 90% | 3% and 1% | 0% | 50% and 59% | 57% and 45% | 96% and 98% | 11% and 5% | 28% and 20%

Same assay, conditions: human, 12 h, 1 µM, compound concentration 1 uM

SMILES | Total Cell Count
Cc1cc(C)cc(C(=O)NOCCCCCC(=O)NO)c1 | 349 and 158
CC(=O)Nc1cccc2c1c(Sc1ccc(Cl)cc1)c(C)n2CC(=O)O [AZD1981] | 405 and 314
CC(C)(O)c1cnc(N2C[C@@]3(CCC[C@](C)(Cn4cnc5ccc(C#N)cc54)C3)OC2=O)cn1 [GSK2798745] | 352 and 165
CN1CCN(c2ccc(Nc3c4ccccc4nc4ccccc34)cc2)CC1.Cl.Cl.O | 411 and 364

Same assay, conditions: human, 12 h, 10 µM, compound concentration 10 uM

SMILES | Population Apoptotic (%) | Population Fragmented Nuclei (%) | Population Healthy Nuclei (%) | Population Hoechst High Intensity Objects (%) | Population Membrane Permeable-Phenotype (%) | Population Mitochondria Different-Phenotype (%) | Population Mitotic Cells (%) | Population Normal (%) | Population Pyknosed Nuclei (%) | Total Cell Count
Cc1cc(C)cc(C(=O)NOCCCCCC(=O)NO)c1 | 9.87% and 7.69% | 3.28% and 1.65% | 51.34% and 26.92% | 0.3% and 0% | 1.16% and 0% | 29.65% and 12.24% | 90.13% and 92.31% | 99.7% and 100% | 45.37% and 71.43% | 336 and 182
CC(=O)Nc1cccc2c1c(Sc1ccc(Cl)cc1)c(C)n2CC(=O)O [AZD1981] | 38% and 60% | 8% and 6% | 78% and 77% | 7% and 15% | 0% | 44% and 60% | 61% and 39% | 92% and 84% | 12% and 15% | 403 and 318
CC(C)(O)c1cnc(N2C[C@@]3(CCC[C@](C)(Cn4cnc5ccc(C#N)cc54)C3)OC2=O)cn1 [GSK2798745] | 8.93% and 6.72% | 1.58% and 0.69% | 45.43% and 17.24% | 0.63% and 0% | 0% | 36.11% and 20% | 91.07% and 93.28% | 99.37% and 100% | 53% and 82.07% | 319 and 145
CN1CCN(c2ccc(Nc3c4ccccc4nc4ccccc34)cc2)CC1.Cl.Cl.O | 100% | 24% and 40% | 74% and 58% | 1% and 0% | 0% | 99% and 100% | 0% | 98% and 99% | 1% | 234 and 194

Same assay, conditions: human, 12 h, 10 µM, compound concentration 10 uM

SMILES | Population Tubulin-Different-Phenotype (%)
CC(=O)Nc1cccc2c1c(Sc1ccc(Cl)cc1)c(C)n2CC(=O)O [AZD1981] | 29% and 26%
CC(C)(O)c1cnc(N2C[C@@]3(CCC[C@](C)(Cn4cnc5ccc(C#N)cc54)C3)OC2=O)cn1 [GSK2798745] | 24.31% and 48%
CN1CCN(c2ccc(Nc3c4ccccc4nc4ccccc34)cc2)CC1.Cl.Cl.O | 97% and 92%

Same assay, conditions: human, 24 h, 1 µM, compound concentration 1 uM

SMILES | Population Apoptotic (%) | Population Fragmented Nuclei (%) | Population Healthy Nuclei (%) | Population Hoechst High Intensity Objects (%) | Population Membrane Permeable-Phenotype (%) | Population Mitochondria Different-Phenotype (%) | Population Mitotic Cells (%) | Population Normal (%) | Population Pyknosed Nuclei (%) | Population Tubulin-Different-Phenotype (%)
Cc1cc(C)cc(C(=O)NOCCCCCC(=O)NO)c1 | 32.32% and 20.49% | 0.99% and 2.29% | 74.57% and 28% | 0.25% and 0.57% | 1.66% and 0% | 25.5% and 16.33% | 67.68% and 79.51% | 99.75% and 99.43% | 24.44% and 69.71% | 17.88% and 30.61%
CC(=O)Nc1cccc2c1c(Sc1ccc(Cl)cc1)c(C)n2CC(=O)O [AZD1981] | 20% and 54% | 9% and 7% | 80% | 2% and 9% | 0% | 33% and 42% | 79% and 45% | 97% and 90% | 9% and 11% | 23% and 16%
CC(C)(O)c1cnc(N2C[C@@]3(CCC[C@](C)(Cn4cnc5ccc(C#N)cc54)C3)OC2=O)cn1 [GSK2798745] | 18.02% and 17.31% | 0.94% and 3.7% | 78.24% and 32.1% | 0% | 2.88% and 0% | 16.31% and 11.54% | 81.98% and 82.69% | 100% |  | 16.79% and 7.69%
CN1CCN(c2ccc(Nc3c4ccccc4nc4ccccc34)cc2)CC1.Cl.Cl.O | 42% and 46% | 9% | 84% and 86% | 2% and 0% | 0% | 40% and 44% | 57% and 53% | 97% and 99% | 5% and 4% | 14% and 12%

Same assay, conditions: human, 24 h, 1 µM, compound concentration 1 uM

SMILES | Total Cell Count
Cc1cc(C)cc(C(=O)NOCCCCCC(=O)NO)c1 | 406 and 176
CC(=O)Nc1cccc2c1c(Sc1ccc(Cl)cc1)c(C)n2CC(=O)O [AZD1981] | 568 and 398
CN1CCN(c2ccc(Nc3c4ccccc4nc4ccccc34)cc2)CC1.Cl.Cl.O | 455 and 362

Same assay, conditions: human, 24 h, 10 µM, compound concentration 10 uM

SMILES | Population Apoptotic (%) | Population Fragmented Nuclei (%) | Population Healthy Nuclei (%) | Population Hoechst High Intensity Objects (%) | Population Membrane Permeable-Phenotype (%) | Population Mitotic Cells (%) | Population Normal (%) | Population Pyknosed Nuclei (%) | Population Tubulin-Different-Phenotype (%) | Total Cell Count
Cc1cc(C)cc(C(=O)NOCCCCCC(=O)NO)c1 | 24.32% and 10.53% | 3.75% and 3.33% | 73.12% and 33.33% | 0% | 0% and 1.67% | 75.68% and 89.47% | 100% | 23.12% and 63.33% | 4.27% and 1.67% | 320 and 180
CC(=O)Nc1cccc2c1c(Sc1ccc(Cl)cc1)c(C)n2CC(=O)O [AZD1981] | 40% and 59% | 7% and 8% | 79% and 81% | 4% and 12% | 0% | 59% and 40% | 95% and 87% | 13% and 9% | 25% and 19% | 526 and 387
CC(C)(O)c1cnc(N2C[C@@]3(CCC[C@](C)(Cn4cnc5ccc(C#N)cc54)C3)OC2=O)cn1 [GSK2798745] | 17.91% and 14.14% | 2.04% and 1.31% | 63.87% and 33.99% | 0% | 0.8% and 0% | 82.09% and 85.86% | 100% | 34.1% and 64.71% | 37.85% and 13.46% | 393 and 153
CN1CCN(c2ccc(Nc3c4ccccc4nc4ccccc34)cc2)CC1.Cl.Cl.O | 100% | 28% and 45% | 69% and 53% | 2% and 0% | 0% | 0% | 97% and 99% | 2% and 0% | 92% and 91% | 247 and 206

Same assay, conditions: human, 24 h, 10 µM, compound concentration 10 uM

SMILES | Population Mitochondria Different-Phenotype (%)
CC(=O)Nc1cccc2c1c(Sc1ccc(Cl)cc1)c(C)n2CC(=O)O [AZD1981] | 28% and 45%
CC(C)(O)c1cnc(N2C[C@@]3(CCC[C@](C)(Cn4cnc5ccc(C#N)cc54)C3)OC2=O)cn1 [GSK2798745] | 27.09% and 9.62%
CN1CCN(c2ccc(Nc3c4ccccc4nc4ccccc34)cc2)CC1.Cl.Cl.O | 100%

Same assay, conditions: human, 48 h, 1 µM, compound concentration 1 uM

SMILES | Population Apoptotic (%) | Population Fragmented Nuclei (%) | Population Healthy Nuclei (%) | Population Hoechst High Intensity Objects (%) | Population Membrane Permeable-Phenotype (%) | Population Mitochondria Different-Phenotype (%) | Population Mitotic Cells (%) | Population Normal (%) | Population Pyknosed Nuclei (%) | Total Cell Count
Cc1cc(C)cc(C(=O)NOCCCCCC(=O)NO)c1 | 23.33% and 32.22% | 5.26% and 1.12% | 76.52% and 48.6% | 1% and 0% | 1.59% and 2.3% | 50.26% and 32.18% | 76.67% and 67.78% | 99% and 100% | 18.22% and 50.28% | 499 and 179
CC(=O)Nc1cccc2c1c(Sc1ccc(Cl)cc1)c(C)n2CC(=O)O [AZD1981] | 21% and 38% | 15% and 13% | 78% and 79% | 1% and 3% | 1% | 18% and 20% | 78% and 61% | 98% and 96% | 6% | 908 and 570
CC(C)(O)c1cnc(N2C[C@@]3(CCC[C@](C)(Cn4cnc5ccc(C#N)cc54)C3)OC2=O)cn1 [GSK2798745] |  | 2.32% and 3.45% | 86.2% and 69.4% | 0% and 1.28% | 5.88% and 4.97% | 16.75% and 31.68% | 97.55% and 73.02% | 100% and 98.72% | 11.48% and 27.16% | 
CN1CCN(c2ccc(Nc3c4ccccc4nc4ccccc34)cc2)CC1.Cl.Cl.O | 45% and 60% | 11% and 10% | 82% and 85% | 3% and 1% | 0% | 30% and 36% | 54% and 40% | 96% and 98% | 6% and 3% | 581 and 411

Same assay, conditions: human, 48 h, 1 µM, compound concentration 1 uM

SMILES | Population Tubulin-Different-Phenotype (%)
CC(=O)Nc1cccc2c1c(Sc1ccc(Cl)cc1)c(C)n2CC(=O)O [AZD1981] | 10% and 12%
CN1CCN(c2ccc(Nc3c4ccccc4nc4ccccc34)cc2)CC1.Cl.Cl.O | 16% and 12%

Same assay, conditions: human, 48 h, 10 µM, compound concentration 10 uM

SMILES | Population Apoptotic (%) | Population Fragmented Nuclei (%) | Population Healthy Nuclei (%) | Population Hoechst High Intensity Objects (%) | Population Membrane Permeable-Phenotype (%) | Population Mitotic Cells (%) | Population Normal (%) | Population Pyknosed Nuclei (%) | Population Tubulin-Different-Phenotype (%) | Total Cell Count
Cc1cc(C)cc(C(=O)NOCCCCCC(=O)NO)c1 | 30.43% and 28% | 3.91% and 6.29% | 63.35% and 36.57% | 0.35% and 0.57% | 3.37% and 0% | 69.57% and 72% | 99.65% and 99.43% | 32.74% and 57.14% | 7.87% and 17.19% | 282 and 176
CC(=O)Nc1cccc2c1c(Sc1ccc(Cl)cc1)c(C)n2CC(=O)O [AZD1981] | 37% and 33% | 14% and 16% | 78% | 2% and 4% | 0% | 62% and 66% | 97% and 95% | 7% and 5% | 11% | 751 and 556
CC(C)(O)c1cnc(N2C[C@@]3(CCC[C@](C)(Cn4cnc5ccc(C#N)cc54)C3)OC2=O)cn1 [GSK2798745] | 12.84% and 15.85% | 2.45% and 0.91% | 82.72% and 61.64% | 0.14% and 0% | 8.39% and 0.74% | 87.16% and 84.15% | 99.86% and 100% | 14.83% and 37.44% |  | 
CN1CCN(c2ccc(Nc3c4ccccc4nc4ccccc34)cc2)CC1.Cl.Cl.O | 100% and 66% | 34% and 52% | 56% and 46% | 11% and 5% | 0% |  | 88% and 94% | 9% and 1% | 88% and 89% | 318 and 272

Same assay, conditions: human, 48 h, 10 µM, compound concentration 10 uM

SMILES | Population Mitochondria Different-Phenotype (%)
CC(=O)Nc1cccc2c1c(Sc1ccc(Cl)cc1)c(C)n2CC(=O)O [AZD1981] | 18% and 26%
CC(C)(O)c1cnc(N2C[C@@]3(CCC[C@](C)(Cn4cnc5ccc(C#N)cc54)C3)OC2=O)cn1 [GSK2798745] | 44.41% and 40%
CN1CCN(c2ccc(Nc3c4ccccc4nc4ccccc34)cc2)CC1.Cl.Cl.O | 100% and 99%
